Data from ChEMBL document CHEMBL1148329, “Synthesis and structure-activity studies on N-[5-(1H-imidazol-4-yl)-5,6,7,8-tetrahydro-1-naphthalenyl]methanesulfonamide, an imidazole-containing alpha(1A)-adrenoceptor agonist” (J Med Chem, 2004).
Calls of active or inactive are those of the source. The calls are words filed in the database; no cut-off is given here.

Columns and labels:
[1] = target: Alpha adrenergic receptor 1A and 1D (Rattus norvegicus) (UniProt P23944+P43140); experiment: Selectivity is ratio of pKi (binding affinity) of Alpha-1D to that of alpha1A; type: protein assay
[2] = target: T1, Alpha-1B adrenergic receptor (Mesocricetus auratus, UniProt P18841); experiment: In vitro binding affinity towards alpha-1B adrenergic receptor of hamster clone in radioligand binding assay; type: single protein
T1 sequence (P18841 whole entry): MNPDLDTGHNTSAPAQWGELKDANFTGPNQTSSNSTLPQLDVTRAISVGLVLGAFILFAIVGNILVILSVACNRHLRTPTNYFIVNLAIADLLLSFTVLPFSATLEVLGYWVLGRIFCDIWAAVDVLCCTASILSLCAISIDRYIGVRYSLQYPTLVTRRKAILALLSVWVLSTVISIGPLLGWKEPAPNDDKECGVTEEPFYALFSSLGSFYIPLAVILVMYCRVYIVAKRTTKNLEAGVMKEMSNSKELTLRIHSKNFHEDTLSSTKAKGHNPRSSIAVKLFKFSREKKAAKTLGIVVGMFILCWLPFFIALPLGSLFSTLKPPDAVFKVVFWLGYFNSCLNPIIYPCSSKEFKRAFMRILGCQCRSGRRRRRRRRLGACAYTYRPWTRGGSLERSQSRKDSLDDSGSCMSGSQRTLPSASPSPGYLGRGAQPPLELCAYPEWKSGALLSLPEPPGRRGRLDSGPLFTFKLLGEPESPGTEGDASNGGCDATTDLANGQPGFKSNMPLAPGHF
Summary of the method: (§1)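 Radioligand binding at α1 subtypes: α1A from rat submaxillary gland, α1B hamster clone, α1D rat clone. Run essentially per an earlier method.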

[3] = target: Alpha adrenergic receptor 1A and 1B (Rattus norvegicus) (UniProt P15823+P43140); experiment: Selectivity is ratio of pKi (binding affinity) of alpha-1B receptor to that of alpha-1A receptor.; type: protein assay
[4] = target: T2, Alpha-1A adrenergic receptor (Bos taurus, UniProt P18130); experiment: In vitro binding affinity towards alpha-1A adrenergic receptor of bovine clone in radioligand binding assay
T2 sequence (P18130 whole entry): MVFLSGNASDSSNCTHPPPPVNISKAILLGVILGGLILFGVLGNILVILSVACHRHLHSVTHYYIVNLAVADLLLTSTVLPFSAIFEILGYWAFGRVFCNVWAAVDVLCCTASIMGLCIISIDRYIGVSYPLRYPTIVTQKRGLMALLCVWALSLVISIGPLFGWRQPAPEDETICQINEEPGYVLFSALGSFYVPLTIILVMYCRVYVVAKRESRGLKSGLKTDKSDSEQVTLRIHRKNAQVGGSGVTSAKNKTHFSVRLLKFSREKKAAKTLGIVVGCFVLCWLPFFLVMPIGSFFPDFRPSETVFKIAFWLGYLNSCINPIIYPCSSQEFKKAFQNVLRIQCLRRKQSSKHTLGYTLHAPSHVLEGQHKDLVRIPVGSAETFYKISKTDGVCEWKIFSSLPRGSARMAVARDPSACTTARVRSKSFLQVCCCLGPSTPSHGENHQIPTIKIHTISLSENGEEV

[5] = target: Alpha-1A adrenergic receptor (Oryctolagus cuniculus) (UniProt O02824); experiment: Functional agonism of the compounds to constrict tissue containing the alpha-1A adrenergic receptor in rabbit urethra; Inactive
[6] = target: T3, Alpha-1A adrenergic receptor (Rattus norvegicus, UniProt P43140); experiment: In vitro binding affinity towards alpha-1A adrenergic receptor of rat submaxillary gland in radioligand binding assay; summary of the method: as §1
T3 sequence (P43140 whole entry): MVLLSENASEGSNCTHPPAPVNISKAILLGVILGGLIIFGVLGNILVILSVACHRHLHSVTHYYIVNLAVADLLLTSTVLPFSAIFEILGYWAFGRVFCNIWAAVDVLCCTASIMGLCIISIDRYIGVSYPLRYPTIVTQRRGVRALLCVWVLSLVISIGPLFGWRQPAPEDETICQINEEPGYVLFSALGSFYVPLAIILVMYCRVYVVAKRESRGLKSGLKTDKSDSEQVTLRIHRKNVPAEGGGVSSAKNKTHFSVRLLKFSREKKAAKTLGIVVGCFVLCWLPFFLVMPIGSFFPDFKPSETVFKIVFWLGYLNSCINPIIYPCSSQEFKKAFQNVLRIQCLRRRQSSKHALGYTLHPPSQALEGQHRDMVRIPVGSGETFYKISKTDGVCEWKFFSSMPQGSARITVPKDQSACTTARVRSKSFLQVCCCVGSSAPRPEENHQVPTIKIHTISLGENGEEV

[7] = target: T4, Alpha-1D adrenergic receptor (Rattus norvegicus, UniProt P23944); experiment: In vitro binding affinity towards alpha-1D adrenergic receptor of rat clone in radioligand binding assay; summary of the method: as §1
T4 sequence (P23944 whole entry): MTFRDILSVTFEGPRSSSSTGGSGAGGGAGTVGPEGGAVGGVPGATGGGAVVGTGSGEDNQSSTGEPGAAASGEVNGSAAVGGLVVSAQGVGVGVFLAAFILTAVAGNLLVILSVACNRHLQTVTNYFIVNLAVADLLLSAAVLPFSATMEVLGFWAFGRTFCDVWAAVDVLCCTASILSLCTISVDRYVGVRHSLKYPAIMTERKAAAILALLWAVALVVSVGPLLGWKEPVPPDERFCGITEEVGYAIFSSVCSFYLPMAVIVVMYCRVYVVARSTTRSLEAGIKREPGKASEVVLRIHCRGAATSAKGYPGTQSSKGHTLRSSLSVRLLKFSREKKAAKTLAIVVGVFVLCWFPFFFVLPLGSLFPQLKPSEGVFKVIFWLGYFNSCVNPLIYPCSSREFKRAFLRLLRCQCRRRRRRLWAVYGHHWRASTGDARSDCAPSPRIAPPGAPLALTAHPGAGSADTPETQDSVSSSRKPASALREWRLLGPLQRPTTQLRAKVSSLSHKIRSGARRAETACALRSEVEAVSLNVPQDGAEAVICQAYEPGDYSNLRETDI

[8] = target: T5, Alpha-2B adrenergic receptor (Rattus norvegicus, UniProt P19328); experiment: In vitro binding affinity towards alpha-2B adrenergic receptor of rat neonatal lung in radioligand binding assay
T5 sequence (P19328 whole entry): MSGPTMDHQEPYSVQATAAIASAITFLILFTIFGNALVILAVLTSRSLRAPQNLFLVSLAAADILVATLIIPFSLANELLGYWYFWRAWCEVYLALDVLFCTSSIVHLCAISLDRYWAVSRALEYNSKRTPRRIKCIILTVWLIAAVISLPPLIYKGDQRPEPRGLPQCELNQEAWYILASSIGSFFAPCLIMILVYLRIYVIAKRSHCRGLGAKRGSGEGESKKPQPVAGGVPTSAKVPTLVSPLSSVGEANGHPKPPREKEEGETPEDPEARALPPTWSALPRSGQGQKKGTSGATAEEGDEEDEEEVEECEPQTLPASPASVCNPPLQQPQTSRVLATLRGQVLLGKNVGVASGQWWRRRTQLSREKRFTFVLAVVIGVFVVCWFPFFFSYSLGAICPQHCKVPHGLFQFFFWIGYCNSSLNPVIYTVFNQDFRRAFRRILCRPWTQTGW

[9] = target: T6, Alpha-2A adrenergic receptor (Homo sapiens, UniProt P08913); experiment: In vitro binding affinity towards alpha-2A adrenergic receptor of human clone in radioligand binding assay
T6 sequence (P08913 whole entry): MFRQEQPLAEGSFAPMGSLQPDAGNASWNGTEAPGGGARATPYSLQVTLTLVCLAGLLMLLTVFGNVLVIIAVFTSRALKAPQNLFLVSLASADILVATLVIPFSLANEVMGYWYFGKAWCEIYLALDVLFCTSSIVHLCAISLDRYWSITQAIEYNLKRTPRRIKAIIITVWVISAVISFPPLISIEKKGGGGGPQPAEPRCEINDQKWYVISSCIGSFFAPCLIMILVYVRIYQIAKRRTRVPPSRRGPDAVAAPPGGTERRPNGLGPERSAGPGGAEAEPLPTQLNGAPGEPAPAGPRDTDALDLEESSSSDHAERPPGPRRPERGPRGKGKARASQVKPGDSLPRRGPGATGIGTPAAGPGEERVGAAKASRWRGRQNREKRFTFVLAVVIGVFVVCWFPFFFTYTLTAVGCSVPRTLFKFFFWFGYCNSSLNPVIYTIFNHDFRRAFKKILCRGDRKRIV

Rattus norvegicus = species: Rattus norvegicus; experiment: Relative affinities for alpha2B and alpha1A receptors
[10] = Relative affinities for alpha-2a and alpha-1A receptors

Sequence of Alpha adrenergic receptor 1A and 1B (Rattus norvegicus) (P15823 whole entry, looked up, one chain of several): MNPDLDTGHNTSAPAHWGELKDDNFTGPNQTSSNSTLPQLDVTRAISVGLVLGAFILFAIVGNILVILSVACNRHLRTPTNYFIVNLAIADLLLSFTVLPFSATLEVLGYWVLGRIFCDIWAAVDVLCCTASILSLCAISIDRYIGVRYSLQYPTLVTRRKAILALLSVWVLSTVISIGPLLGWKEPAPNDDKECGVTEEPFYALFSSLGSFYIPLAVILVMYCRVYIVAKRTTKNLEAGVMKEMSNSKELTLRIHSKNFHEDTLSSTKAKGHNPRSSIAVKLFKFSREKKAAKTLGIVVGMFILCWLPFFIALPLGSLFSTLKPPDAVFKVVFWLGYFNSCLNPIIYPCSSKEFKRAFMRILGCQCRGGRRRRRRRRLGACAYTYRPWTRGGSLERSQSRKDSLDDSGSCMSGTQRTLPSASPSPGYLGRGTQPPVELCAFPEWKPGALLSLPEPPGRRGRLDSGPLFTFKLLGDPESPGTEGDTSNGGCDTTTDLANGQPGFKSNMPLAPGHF
Sequence of Alpha-1A adrenergic receptor (Oryctolagus cuniculus) (O02824 whole entry, looked up): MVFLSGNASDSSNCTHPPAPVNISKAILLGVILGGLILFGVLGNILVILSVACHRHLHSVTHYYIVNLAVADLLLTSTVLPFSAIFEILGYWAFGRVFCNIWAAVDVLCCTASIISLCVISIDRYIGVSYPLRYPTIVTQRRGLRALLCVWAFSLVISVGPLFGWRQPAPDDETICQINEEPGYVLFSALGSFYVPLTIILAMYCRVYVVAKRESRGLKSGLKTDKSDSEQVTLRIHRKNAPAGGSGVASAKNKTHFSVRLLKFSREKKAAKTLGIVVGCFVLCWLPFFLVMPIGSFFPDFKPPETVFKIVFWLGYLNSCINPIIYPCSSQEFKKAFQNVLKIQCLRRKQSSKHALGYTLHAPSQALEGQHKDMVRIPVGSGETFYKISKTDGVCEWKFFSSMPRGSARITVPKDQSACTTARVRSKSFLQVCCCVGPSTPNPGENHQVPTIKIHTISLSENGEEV

Structure (SMILES) | Selectivity [1] | Ki [2] | Selectivity [3] | Ki [4] | pD2 [5] | Ki [6] | Ki [7] | Ki [8] | Ki [9] | Selectivity (Rattus norvegicus) | Selectivity [10]
CN(C)S(=O)(=O)Nc1cccc2c1CCCC2c1c[nH]cn1 (configuration not stated) | 3 | > 10000 nM | 20 | 977 nM | – | – | – | – | – | – | –
CCS(=O)(=O)Nc1cccc(C2CCNC2)c1 (configuration not stated) | 2 | > 10000 nM | > 20 | – | inactive | 501 nM | 1000 nM | – | – | – | –
COC(=O)Nc1cccc2c1CCCC2c1c[nH]cn1 (configuration not stated) | 30 | – | 100 | 148 nM | – | – | – | – | – | – | –
Oc1cccc2c1CCCC2c1c[nH]cn1 (configuration not stated) | 1 | 145 nM | 3 | 115 nM | – | – | 30.9 nM | 3.8 nM | 8.71 nM | 0.1 | 0.2
